Columns and labels:
HL-60 [1] = assay: Mean in vitro concentration to inhibit the metabolic activity of HL-60 cells after 2 days of incubation; n=3; format: functional, cell-based; settings: Homo sapiens, HL-60, 48 h
Outline: (§1)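 Human HL-60 promyelocytic leukemia cells in RPMI 1640 with 8.25% FCS, 37 °C, 5% CO2. Seeded in triplicate at 12.5×10^4 (2-day) or 3.75×10^4 (4-day) cells/0.5 mL. Drug in DMSO (0.2% final), serial dilutions.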

HL-60 [2] = assay: Mean in vitro concentration to inhibit the metabolic activity of HL-60 cells after 4 days of incubation; n=3; format: functional, cell-based; settings: Homo sapiens, HL-60, 96 h; outline: as §1

IC50 (HL-60 [1]) [µM] | IC50 (HL-60 [2]) [µM] | SMILES
> 62.5 | > 62.5 | COC(=O)[C@@H](C)NC(=O)c1[nH]cnc1C(=O)Nc1ccc(Cl)c(Cl)c1
6.3 | 3.5 | Cc1ccc(NC(=O)c2nc[nH]c2C(=O)N[C@H](C)C(=O)OC(C)(C)C)cc1
8.5 | 4.9 | COC(=O)[C@H](NC(=O)c1[nH]cnc1C(=O)Nc1ccc(Cl)c(Cl)c1)C(C)C
> 62.5 | > 62.5 | COC(=O)[C@@H](NC(=O)c1[nH]cnc1C(=O)Nc1ccc(Cl)c(Cl)c1)C(C)C
49.8 | 25.4 | CC(C)(C)OC(=O)CNC(=O)c1[nH]cnc1C(=O)Nc1ccc(Cl)c(Cl)c1
6.6 | 3.3 | C[C@@H](NC(=O)c1[nH]cnc1C(=O)Nc1ccc(Cl)cc1)C(=O)OC(C)(C)C
4.9 | 2.4 | C[C@H](NC(=O)c1[nH]cnc1C(=O)Nc1ccc(Cl)c(Cl)c1)C(=O)OC(C)(C)C
4.6 | 2.5 | C[C@@H](NC(=O)c1[nH]cnc1C(=O)Nc1ccc(Cl)c(Cl)c1)C(=O)OC(C)(C)C
8.2 | 2.9 | C[C@@H](NC(=O)c1[nH]cnc1C(=O)Nc1cccc(Cl)c1)C(=O)OC(C)(C)C

The next lines start with the compound.

SMILES | IC50 (HL-60 [1]) [µM] | IC50 (HL-60 [2]) [µM]
O=C(NCc1ccc(-c2ccccc2)cc1)c1nc[nH]c1C(=O)Nc1ccc(Cl)c(Cl)c1 | 7 | 2.9
CC(C)CNC(=O)c1[nH]cnc1C(=O)Nc1ccc(Cl)c(Cl)c1 | 14.7 | 7.2
O=C(Nc1ccc(Cl)c(Cl)c1)c1nc[nH]c1C(=O)NCc1ccc(Cl)cc1 | 16.2 | 8.8
COC(=O)[C@H](NC(=O)c1[nH]cnc1C(=O)Nc1ccc(Cl)c(Cl)c1)c1ccccc1 | 17.3 | 10.8
C[C@H](NC(=O)c1[nH]cnc1C(=O)Nc1ccc(Cl)c(Cl)c1)c1ccccc1 | 9.2 | 5.9
COc1ccc(CNC(=O)c2[nH]cnc2C(=O)Nc2ccc(Cl)c(Cl)c2)cc1 | 24.3 | 18.3
C[C@@H](NC(=O)c1[nH]cnc1C(=O)Nc1ccc(Cl)c(Cl)c1)c1ccccc1 | 8.8 | 5.9
C[C@@H](NC(=O)c1[nH]cnc1C(=O)Nc1ccccc1)C(=O)OC(C)(C)C | 4.7 | 2.7
CCOC(=O)c1ccc(NC(=O)c2[nH]cnc2C(=O)N[C@H](C)C(=O)OC(C)(C)C)cc1 | 6.3 | 3.7
CCCN(CCC)C(=O)c1[nH]cnc1C(=O)Nc1ccc(Cl)c(Cl)c1 | 379 | 38.9
C[C@H](c1ccccc1)N(C)C(=O)c1[nH]cnc1C(=O)Nc1ccc(Cl)c(Cl)c1 | 89.4 | 68.8
CCCCCCNC(=O)c1[nH]cnc1C(=O)Nc1ccc(Cl)c(Cl)c1 | 14.6 | 7.8
COC(=O)[C@@H](NC(=O)c1[nH]cnc1C(=O)Nc1ccc(Cl)c(Cl)c1)c1ccccc1 | 13.2 | 6.8
O=C(NCCc1ccccc1)c1nc[nH]c1C(=O)Nc1ccc(Cl)c(Cl)c1 | 17.7 | 13.2
O=C(NCc1ccccc1)c1nc[nH]c1C(=O)Nc1ccc(Cl)c(Cl)c1 | 11.5 | 7.4
O=C(NC1CCCCC1)c1nc[nH]c1C(=O)Nc1ccc(Cl)c(Cl)c1 | 33.1 | 12.3
COc1ccc(NC(=O)c2[nH]cnc2C(=O)N[C@H](C)C(=O)OC(C)(C)C)cc1 | 6 | 3.1
Cc1ccc(CNC(=O)c2[nH]cnc2C(=O)Nc2ccc(Cl)c(Cl)c2)cc1 | 21.4 | 15.2
C[C@@H](c1ccccc1)N(C)C(=O)c1[nH]cnc1C(=O)Nc1ccc(Cl)c(Cl)c1 | 75.5 | 56

Source: ChEMBL document CHEMBL1141085, “Imidazole-4,5-dicarboxamide derivatives with antiproliferative activity against HL-60 cells” (J Med Chem, 2005)
